According to article PMC2743114 (Journal of immunological methods, 2009):

Columns and labels:
hCD1b dimer [1] = biological target: T1, hCD1b dimer (Homo sapiens, UniProt P29016); test: Direct ELISA binding of Biotinyl PE without competitor; details: pH 4–10 tested, Biotinyl PE 1μg/mL, overnight 37°C, no competitor
Procedure, shortened: (§1)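 Biotinyl PE (1μg/mL) was incubated overnight at 37°C with hCD1 dimer or mouse IgG1 isotype control. Incubation was in PBS adjusted with HCl or NaOH to pH 4–10, in plates coated with anti-mouse IgG Fc antibody. A well without biotinylated PE at pH 7 served as background. Assays were run in triplicate.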

hCD1c dimer [2] = biological target: T2, hCD1c dimer (Homo sapiens, UniProt P29017); test: as above; details: pH 4–10 tested, Biotinyl PE 1μg/mL, overnight 37°C, no competitor
T2 sequence (P29017 18-302 limits assumed): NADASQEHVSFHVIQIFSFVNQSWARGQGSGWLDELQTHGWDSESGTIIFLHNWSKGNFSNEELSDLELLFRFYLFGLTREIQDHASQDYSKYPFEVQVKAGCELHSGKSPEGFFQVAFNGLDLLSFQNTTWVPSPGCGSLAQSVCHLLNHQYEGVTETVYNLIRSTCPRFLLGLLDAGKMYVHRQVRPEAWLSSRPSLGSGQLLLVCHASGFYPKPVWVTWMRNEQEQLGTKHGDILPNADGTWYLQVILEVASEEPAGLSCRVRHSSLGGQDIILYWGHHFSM
Procedure, shortened: as §1

hCD1d dimer [3] = biological target: T3, hCD1d dimer (Homo sapiens, UniProt P15813); test: Direct ELISA binding of Biotinyl PE without competitor; details: Biotinyl PE 1μg/mL
T3 sequence (P15813 20-301 limits assumed): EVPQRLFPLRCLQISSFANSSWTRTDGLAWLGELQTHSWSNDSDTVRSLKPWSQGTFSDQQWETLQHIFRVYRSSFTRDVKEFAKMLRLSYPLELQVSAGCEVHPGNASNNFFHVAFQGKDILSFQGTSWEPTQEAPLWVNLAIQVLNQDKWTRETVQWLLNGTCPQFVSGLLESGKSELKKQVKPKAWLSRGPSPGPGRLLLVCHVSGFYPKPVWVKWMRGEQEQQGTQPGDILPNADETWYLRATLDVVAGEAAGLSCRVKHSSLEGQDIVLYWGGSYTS

mouse IgG1 = test: Direct ELISA binding of Biotinyl PE to isotype control; details: specificity control
Procedure, shortened: as §1

hCD1b dimer [4] = biological target: T1, hCD1b dimer; test: Competitive ELISA assay; assay type: binding
Procedure, shortened: (§2)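 Dimers are hCD1 α1–α3 fused to mouse IgG with β2m, expressed in J558L cells and purified on Protein G. Plates were coated overnight at 4°C with goat anti-mouse IgG Fc (10μg/mL, pH 9.6), then blocked 1 h. Dimer (5μg/mL), competitor lipid and Biotinyl PE (2μg/mL) in PBS were incubated overnight at 37°C and detected with HRP-avidin. Assays were run in triplicate. Ki = IC50/(1+[B-PE]/Kd), with Kd fitted from competitor-free Biotinyl PE titration.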

hCD1c dimer [5] = biological target: T2, hCD1c dimer; test: Competitive ELISA assay; assay type: binding
Procedure, shortened: as §2

hCD1d dimer [6] = biological target: T3, hCD1d dimer; test: Competitive ELISA assay; assay type: binding
Procedure, shortened: as §2

T1 sequence (P29016 18-303 limits assumed): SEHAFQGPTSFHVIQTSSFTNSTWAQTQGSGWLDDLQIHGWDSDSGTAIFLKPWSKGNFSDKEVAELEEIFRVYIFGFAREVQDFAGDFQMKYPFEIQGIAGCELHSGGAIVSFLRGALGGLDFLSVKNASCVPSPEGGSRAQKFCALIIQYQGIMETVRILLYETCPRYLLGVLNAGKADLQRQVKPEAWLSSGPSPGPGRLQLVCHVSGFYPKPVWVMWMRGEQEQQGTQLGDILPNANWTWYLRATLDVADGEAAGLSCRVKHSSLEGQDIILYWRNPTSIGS

`CCCCCCCC/C=C\CCCCCCCC(=O)OC[C@H](COP(=O)(O)OCCNC(=O)CCCC[C@@H]1SC[C@@H]2NC(=O)N[C@@H]21)OC(=O)CCCCCCC/C=C\CCCCCCCC` [Biotinyl PE, 1,2-Dioleoyl-sn-Glycero-3-Phosphoethanolamine-N-(Biotinyl)] was tested, and the “optimal pH for binding to CD1b” value (hCD1b dimer [1]) was 4-5, the “optimal pH for binding to CD1c” value (hCD1c dimer [2]) was 4-5 and the “time to reach a peak level of binding to hCD1d” value (hCD1d dimer [3]; 37°C, optimal condition) was 8 h. The “optimal pH for binding to CD1d” value (hCD1d dimer [3]; pH 4–10 tested, overnight 37°C, no competitor) was 5-7 and the “binding to mouse IgG1 (isotype control)” value (mouse IgG1) was “failed to bind”.

For Mycolic acid, the “binding to CD1b (inhibition of Biotinyl PE binding), in words” value (hCD1b dimer [4]; competitive ELISA) was “unable to detect the binding”.

Work on `CCCCCCCCCCCCCCCCCCCCCCCCCC(=O)N[C@@H](CO[C@H]1O[C@H](CO)[C@H](O)[C@H](O)[C@H]1O)[C@H](O)[C@H](O)CCCCCCCCCCCCCC` [α-GalCer, α-galactosylceramide] yielded a Ki (hCD1b dimer [4]) of 2.84 µM, a Ki (hCD1c dimer [5]) of 1.37 µM and a Ki (hCD1d dimer [6]) of 0.097 µM.
